{
  "source": "ChEMBL document CHEMBL5154772",
  "about": "“Biological Investigation of a Water-Soluble Isoginkgetin-Phosphate Analogue, Targeting the Spliceosome with In Vivo Antitumor Activity” (J Med Chem, 2022)",
  "key": {"[1]": {"assay": "Toxicity in C57BL/6 mouse assessed as change in liver weight at 250 mg/kg, ip administered as single dose and measured after 15 days (reference value: 1.2 to 1.3 g)", "format": "organism-based", "settings": "in vivo, 360 h, time 15 day", "how_it_was_run": "(§1)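 Female C57BL/6 mice given one IP injection of 100 µL, at 50, 100, 250 or 500 mg/kg in sterile PBS, two mice per dose; PBS-injected controls. Behaviour checked right after and at 30 min. Body weight recorded every 2–3 days for 15 days, then liver, spleen and kidneys weighed.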"}, "[2]": {"tested_on": "MCA-205", "assay": "Antitumour activity against mouse wild type MCA-205 cells implanted in C57BL/6 mouse assessed as decrease in tumour growth at 5 mg/kg,IT administered starting from day 7 post inoculation and thrice a week for 2 weeks", "format": "functional, organism-based", "how_it_was_run": "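MCA205 WT fibrosarcoma cells were inoculated subcutaneously into the right flank of female C57BL/6 mice. Dosing was 5 mg/kg intratumoral, three times per week for two weeks, starting day 7 post-inoculation; controls were untreated. Tumor area was recorded every 3–4 days, and tumor size was measured at killing. Analysis was by one-way ANOVA.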"}, "[3]": {"assay": "Half life in C57BL/6J mouse at 9.103 mg/kg, ip administered as single dose measured up to 24 hrs", "format": "ADME, organism-based", "settings": "in vivo", "how_it_was_run": "(§2)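 Single intraperitoneal dose in male C57BL/6J mice (12 per route). Tail-vein blood was collected under sodium heparin for plasma, with 3 mice sampled at each pair of times: 0.083/2, 0.25/4, 0.5/8 and 1/24 h. F denotes bioavailability.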"}, "[4]": {"assay": "Antitumour activity against mouse wild type MCA-205 cells implanted in C57BL/6 mouse assessed as tumor size by measuring cell killing pretreatment at 2.5 mg/kg, iv administered starting from day 7 post inoculation at five days interval upto 17 days relative to control", "format": "functional", "settings": "time <= 17 day", "how_it_was_run": "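Female C57BL/6 mice (6 weeks old) given subcutaneous MCA205 WT fibrosarcoma in the right flank. 2.5 mg/kg given intravenously on days 7, 12 and 17 after inoculation; untreated controls. Tumour area recorded every 3–4 days until ethical endpoints, then tumour size at killing. Groups compared by one-way ANOVA.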"}, "[5]": {"assay": "Cmax in C57BL/6J mouse at 9.103 mg/kg, ip administered as single dose measured up to 24 hrs", "format": "ADME, organism-based", "design": "time < 24 hrs, dose 9.103 mg/kg, route ip", "settings": "in vivo", "how_it_was_run": "as §2"}, "[6]": {"target": "Delta-type opioid receptor (Homo sapiens) (UniProt P41143)", "sequence (P41143 whole entry)": "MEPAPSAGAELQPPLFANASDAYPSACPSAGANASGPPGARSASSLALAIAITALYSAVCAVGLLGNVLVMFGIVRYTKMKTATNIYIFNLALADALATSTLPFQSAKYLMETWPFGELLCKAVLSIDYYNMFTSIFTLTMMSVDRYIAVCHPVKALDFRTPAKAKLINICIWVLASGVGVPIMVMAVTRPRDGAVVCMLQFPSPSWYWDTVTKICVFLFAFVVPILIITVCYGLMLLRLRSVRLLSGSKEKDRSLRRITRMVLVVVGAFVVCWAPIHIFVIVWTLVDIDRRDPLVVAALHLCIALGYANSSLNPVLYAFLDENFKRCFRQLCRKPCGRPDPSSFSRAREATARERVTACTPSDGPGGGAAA", "assay": "Antagonist activity at OPRD1 (unknown origin) at 10 uM", "format": "functional", "design": "scale not given: the % may be the effect or the level left", "settings": "filed as antagonist", "how_it_was_run": "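Single-concentration safety screen at 10 μM across a 47-target panel. GPCRs were run in antagonist mode and enzymes in inhibitor mode.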"}, "[7]": {"assay": "Total clearance in Beagle dog at 26.76 mg/kg, iv administered as single dose measured up to 24 hrs", "format": "ADME, organism-based, Canis lupus familiaris", "settings": "in vivo", "how_it_was_run": "(§3)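 Single intravenous dose. Mice were male C57BL/6J, 12 per route; tail-vein blood was collected under sodium heparin, with 3 mice sampled at each pair of times (0.083/2, 0.25/4, 0.5/8, 1/24 h). Dogs were male beagles (n=3); jugular blood was collected under K2 EDTA predose and at 0.083, 0.25, 0.5, 1, 2, 4, 6, 8 and 24 h. Plasma was prepared from the samples.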"}, "[8]": {"assay": "Plasma protein binding in mouse at 2 uM by rapid equilibrium dialysis based LC-MS/MS analysis", "format": "ADME, cell-free", "settings": "read-out: PPB (converted)", "how_it_was_run": "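Binding was measured at 2 μM in triplicate by rapid equilibrium dialysis (8K MWCO). Quantification was by UPLC-MS/MS on a phenyl column in positive ESI MRM mode (m/z 727>567), with an ammonium formate pH 5 / 1,5-DMHA mobile phase at 50 °C. Both unbound fraction (fu) and % bound are reported.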"}, "[9]": {"assay": "Acute toxicity in C57BL/6 mouse assessed as mortality at 500 mg/kg, ip administered as single dose and measured after 15 days", "format": "organism-based", "settings": "in vivo, 360 h, time 15 day", "how_it_was_run": "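Single intraperitoneal injection (100 µL) into female C57BL/6 mice, with IP2 diluted in sterile PBS at 50, 100, 250 or 500 mg/kg; PBS-treated controls. Behaviour watched right after and at 30 min. Body weight followed every 2–3 days for 15 days. Euthanasia criterion was weight loss ≥20%. Liver, spleen and kidney weights taken at day 15.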"}, "[10]": {"tested_on": "MCA-205", "assay": "Antitumor activity against mouse wild type MCA-205 cells implanted in C57BL/6 mouse assessed as decrease in tumor growth pretreatment at 2.5 mg/kg,iv administered starting from day 7 post inoculation at five days interval upto 17 days relative to control", "format": "functional, organism-based", "settings": "time <= 17.0 day", "how_it_was_run": "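MCA205 WT fibrosarcoma cells were inoculated subcutaneously into the right flank of female C57BL/6 mice. Dosing was 2.5 mg/kg iv from day 7 post-inoculation, repeated every 5 days until day 17; controls were untreated. Tumor area was recorded every 3–4 days up to ethical limits, and tumor size was measured at killing. Analysis was by one-way ANOVA.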"}, "[11]": {"assay": "Toxicity in C57BL/6 mouse assessed as change in kidney weight at 500 mg/kg, ip administered as single dose and measured after 15 days (reference value: 0.3 g)", "format": "organism-based", "settings": "in vivo, 360 h, time 15 day", "how_it_was_run": "as §1"}, "[12]": {"assay": "Toxicity in C57BL/6 mouse assessed as change in kidney weight at 100 mg/kg, ip administered as single dose and measured after 15 days (reference value: 0.3 g)", "format": "organism-based", "settings": "in vivo, 360 h, time 15 day", "how_it_was_run": "as §1"}, "[13]": {"assay": "Metabolic stability in mouse liver microsomes assessed as parent compound remaining incubated for 45 mins in absence of NADPH by HPLC-MS/MS analysis", "format": "ADME, Microsome", "settings": "read-out: Stability", "how_it_was_run": "(§4)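 Incubation with mouse or human liver microsomes for 45 min, with or without NADPH. Remaining parent compound was quantified over time by HPLC-MS/MS and expressed as % remaining; intrinsic clearance is given in μL/min/mg protein.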"}, "[14]": {"assay": "Toxicity in C57BL/6 mouse assessed as behavioral changes at 50 to 500 mg/kg, ip and measured upto 30 mins post administration", "format": "organism-based", "settings": "in vivo, 0.5 h, dose 50-500 mg/kg", "how_it_was_run": "as §1"}, "[15]": {"assay": "Metabolic stability in human liver microsomes assessed as intrinsic clearance incubated for 45 mins by HPLC-MS/MS analysis", "format": "ADME, Microsome", "settings": "read-out: CLH", "how_it_was_run": "as §4"}, "[16]": {"assay": "AUCextra in Beagle dog at 26.76 mg/kg, iv administered as single dose measured up to 24 hrs", "format": "ADME, organism-based, Canis lupus familiaris", "settings": "in vivo", "how_it_was_run": "as §3"}, "[17]": {"assay": "Toxicity in C57BL/6 mouse assessed as change in body weight at 250 mg/kg, ip administered as single dose and measured after 15 days (reference value: 23.5 to 24.2 g)", "format": "organism-based", "settings": "in vivo, 360 h, time 15 day", "how_it_was_run": "as §1"}, "[18]": {"assay": "Tmax in Beagle dog at 26.76 mg/kg, iv administered as single dose measured up to 24 hrs", "format": "ADME, organism-based, Canis lupus familiaris", "settings": "in vivo", "how_it_was_run": "as §3"}, "[19]": {"assay": "Toxicity in C57BL/6 mouse assessed as change in spleen weight at 100 mg/kg, ip administered as single dose and measured after 15 days (reference value: 0.1 to 0.2 g)", "format": "organism-based", "settings": "in vivo, 360 h, time 15 day", "how_it_was_run": "as §1"}, "[20]": {"assay": "Metabolic stability in mouse liver microsomes assessed as parent compound remaining incubated for 45 mins in presence of NADPH by HPLC-MS/MS analysis", "format": "ADME, Microsome", "settings": "read-out: Stability", "how_it_was_run": "as §4"}, "[21]": {"assay": "Toxicity in C57BL/6 mouse assessed as change in spleen weight at 50 mg/kg, ip administered as single dose and measured after 15 days (reference value: 0.1 to 0.2 g)", "format": "organism-based", "settings": "in vivo, 360 h, time 15 day", "how_it_was_run": "as §1"}, "[22]": {"assay": "Cmax in Beagle dog at 26.76 mg/kg, iv administered as single dose measured up to 24 hrs", "format": "ADME, organism-based, Canis lupus familiaris", "design": "time < 24 hrs, dose 26.76 mg/kg, route iv", "settings": "in vivo", "how_it_was_run": "as §3"}, "[23]": {"assay": "Toxicity in C57BL/6 mouse assessed as change in body weight at 500 mg/kg, ip administered as single dose and measured after 15 days (reference value: 23.5 to 24.2 g)", "format": "organism-based", "settings": "in vivo, 360 h, time 15 day", "how_it_was_run": "as §1"}},
  "note": "Active and inactive are the calls of the source.",
  "data": [
    {"smiles": "COc1ccc(-c2cc(=O)c3c(O)cc(OP(=O)([O-])[O-])c(-c4cc(-c5cc(=O)c6c(O)cc(OP(=O)([O-])[O-])cc6o5)ccc4OC)c3o2)cc1.[Na+].[Na+].[Na+].[Na+]", "values": [
      {"measurement": "Activity", "setting": "[1]", "result": 0.9, "unit": "g"},
      {"measurement": "Activity", "setting": "[2]", "result": "Active"},
      {"measurement": "half-life", "setting": "[3]", "result": 48, "unit": "min"},
      {"measurement": "Activity", "setting": "[4]", "result": 40, "unit": "%"},
      {"measurement": "Cmax", "setting": "[5]", "result": 2080, "unit": "ng/mL"},
      {"measurement": "Activity", "setting": "[6]", "result": 53, "unit": "%"},
      {"measurement": "clearance", "setting": "[7]", "result": 0.69, "unit": "mL/min/kg"},
      {"measurement": "fraction unbound at 2 µM", "setting": "[8]", "result": 0.019},
      {"measurement": "Activity", "setting": "[9]", "result": "Non-Toxic"},
      {"measurement": "Activity", "setting": "[10]", "result": "Active"},
      {"measurement": "Activity", "setting": "[11]", "result": 0.2, "unit": "g"},
      {"measurement": "Activity", "setting": "[12]", "result": 0.2, "unit": "g"},
      {"measurement": "remaining at 0.75 h", "setting": "[13]", "result": 72.4, "unit": "%"},
      {"measurement": "Activity", "setting": "[14]", "result": "Non-Toxic"},
      {"measurement": "microsomal CLint", "setting": "[15]", "result": 11, "unit": "µL/min/mg"},
      {"measurement": "%AUCextra", "setting": "[16]", "result": 0.9, "unit": "%"},
      {"measurement": "Activity", "setting": "[17]", "result": 19.1, "unit": "g"},
      {"measurement": "Tmax", "setting": "[18]", "result": 5, "unit": "min"},
      {"measurement": "Activity", "setting": "[19]", "result": 0.1, "unit": "g"},
      {"measurement": "remaining at 0.75 h", "setting": "[20]", "result": 82.3, "unit": "%"},
      {"measurement": "Activity", "setting": "[21]", "result": 0.1, "unit": "g"},
      {"measurement": "Cmax", "setting": "[22]", "result": 272, "unit": "µg/mL"},
      {"measurement": "Activity", "setting": "[23]", "result": 20.4, "unit": "g"}
    ]}
  ]
}
